# Assay results pooled from the literature.
# Each line is one published result; the experiments were not run side by side.
# CSF1R: Macrophage colony-stimulating factor 1 receptor (CSF1R, Homo sapiens, UniProt P07333)
# Tumor necrosis factor receptor superfamily member 9: Tumor necrosis factor receptor superfamily member 9 (Homo sapiens, UniProt Q07011)
Structure (SMILES),target,effect on,action,method,notes,quantity,value
COc1ccc(OC(=O)N(CC(=O)O)Cc2ccc(OCCc3nc(-c4ccccc4)oc3C)cc2)cc1,"Peroxisome proliferator-activated receptor alpha (PPARA, Homo sapiens, UniProt Q07869)",reporter gene,agonist,luciferase,,EC50,6500 nM
Cc1cnc(-c2ccc(-c3ccc(NC(=O)Nc4c(F)cc(F)cc4F)cc3F)c3c2C(=O)NC3)[nH]1,CSF1R,binding,,competition with immobilised ligand,,Kd,1 nM
CCCC[C@@H]1NC(=O)[C@H](Cc2ccc(O)cc2)NC(=O)[C@@H]2CCCN2C(=O)[C@H](CC(=O)O)NC(=O)[C@H](C)NC(=O)[C@H](Cc2ccccc2)NC(=O)[C@@H]2CSCCC(=O)N3CN(CN(C3)C(=O)CCSC[C@@H](C(=O)N[C@@H](CNC(=O)CCc3cn(CC(=O)N[C@H]4CSCCC(=O)N5CN6CN(C5)C(=O)CCSC[C@H](NC(=O)[C@@H](CC(=O)O)NC(=O)[C@H](Cc5cccc7ccccc57)NC(=O)[C@@H]5CCCN5C4=O)C(=O)N[C@@H](CCSC)C(=O)N[C@@H](CCCCNC(=N)N)C(=O)N[C@@H](CC(=O)O)C(=O)N[C@@H](Cc4c[nH]c5ccccc45)C(=O)N[C@@H](CO)C(=O)N[C@@H]([C@@H](C)O)C(=O)N4CCC[C@H]4C(=O)N4C[C@H](O)C[C@H]4C(=O)N[C@@H](Cc4c[nH]c5ccccc45)C(=O)N[C@H](C(N)=O)CSCCC6=O)nn3)C(N)=O)NC1=O)C(=O)CCSC[C@H](NC(C)=O)C(=O)N[C@@H](CC(C)(C)C)C(=O)N1CCC[C@H]1C(=O)N[C@@H](CCC(=O)O)C(=O)N[C@H](C)C(=O)N1CCC[C@H]1C(=O)N[C@@H](Cc1ccc(O)cc1)C(=O)N2,Tumor necrosis factor receptor superfamily member 9,binding,,SPR,,Kd,3.5 nM
CNC(=O)c1cc2c(Oc3ccc(NC(=O)C4(C(=O)Nc5ccc(F)cc5)CC4)cc3)ccnc2cc1OC,CSF1R,enzyme activity,inhibitor,radiometric,,IC50,11 nM
Cc1cc2nc3c(=O)[nH]c(=O)nc-3n(C[C@H](O)[C@H](O)[C@H](O)COP(=O)(O)OP(=O)(O)OC[C@H]3O[C@@H](n4cnc5c(N)ncnc54)[C@H](O)[C@@H]3O)c2cc1C,"Heat shock protein beta-1 (HSPB1, Homo sapiens, UniProt P04792)",binding,,,lysate,Kd,159 nM
CCCC[C@@H]1NC(=O)[C@H](Cc2ccc(O)cc2)NC(=O)[C@@H]2CCCN2C(=O)[C@H](CC(=O)O)NC(=O)[C@H](C)NC(=O)[C@H](Cc2ccccc2)NC(=O)[C@@H]2CSCCC(=O)N3CN(CN(C3)C(=O)CCSC[C@@H](C(=O)N[C@@H](CNC(=O)Cn3cc(CCC(=O)NCCC(=O)N(C)CC(=O)N(C)CC(=O)N(C)CC(=O)N(C)CC(=O)N(C)CC(=O)N(C)CC(=O)N(C)CC(=O)N(C)CC(=O)N(C)CC(=O)N(C)CC(=O)N[C@H]4CSCCC(=O)N5CN6CN(C5)C(=O)CCSC[C@H](NC(=O)[C@@H](CC(=O)O)NC(=O)[C@H](Cc5cccc7ccccc57)NC(=O)[C@@H]5CCCN5C4=O)C(=O)N[C@@H](CCSC)C(=O)N[C@@H](CCCCNC(=N)N)C(=O)N[C@@H](CC(=O)O)C(=O)N[C@@H](Cc4c[nH]c5ccccc45)C(=O)N[C@@H](CO)C(=O)N[C@@H]([C@@H](C)O)C(=O)N4CCC[C@H]4C(=O)N4C[C@H](O)C[C@H]4C(=O)N[C@@H](Cc4c[nH]c5ccccc45)C(=O)N[C@H](C(N)=O)CSCCC6=O)nn3)C(N)=O)NC1=O)C(=O)CCSC[C@H](NC(C)=O)C(=O)N[C@@H](CC(C)(C)C)C(=O)N1CCC[C@H]1C(=O)N[C@@H](CCC(=O)O)C(=O)N[C@H](C)C(=O)N1CCC[C@H]1C(=O)N[C@@H](Cc1ccc(O)cc1)C(=O)N2,Tumor necrosis factor receptor superfamily member 9,binding,,SPR,,Kd,4.9 nM
CC/C=C\C/C=C\C/C=C\C/C=C\C/C=C\C/C=C\CCC(=O)O,"Nuclear receptor subfamily 4 group A member 2 (Homo sapiens, UniProt P43354)",binding,,,,Kd,30000 nM
CC(C)C[C@H](NC(=O)[C@H](Cc1ccccc1)NC(=O)[C@H](Cc1ccc(O)cc1)NC(=O)CNC(=O)[C@H](CCCNC(=N)N)NC(=O)[C@H](CO)NC(=O)[C@H](CCC(N)=O)NC(=O)[C@H](CO)NC(=O)[C@H](C)NC(=O)[C@H](Cc1ccccc1)NC(=O)[C@@H]1CCCN1C(=O)[C@H](CO)NC(=O)[C@H](CCC(N)=O)NC(=O)[C@H](Cc1ccccc1)NC(=O)[C@H](CCC(=O)O)NC(=O)[C@H](CCC(=O)O)NC(=O)[C@H](CC(=O)O)NC(=O)[C@@H](NC(=O)[C@H](CCCNC(=N)N)NC(=O)[C@@H](N)Cc1ccccc1)C(C)C)C(=O)N[C@@H](Cc1ccccc1)C(=O)N[C@@H](CCCNC(=N)N)C(=O)N1CCC[C@H]1C(=O)N[C@@H](CCCNC(=N)N)C(=O)N[C@@H](CC(N)=O)C(N)=O,"Neuromedin-U receptor 2 (NMUR2, Homo sapiens, UniProt Q9GZQ4)",inositol phosphate,agonist,TR-FRET,,EC50,0.17 nM
